Data as given in ChEMBL document CHEMBL1137362, “Synthesis and radioligand binding studies of methoxylated 1,2,3,4-tetrahydroisoquinolinium derivatives as ligands of the apamin-sensitive Ca2+-activated K+ channels” (J Med Chem, 2006).

Tests used:
[1] = target: Small conductance calcium-activated potassium channel (Rattus norvegicus) (UniProt P70604+P70606+P70605); assay: Displacement of [125I]apamin from Wistar rat cortical apamin-sensitive site at 10 uM; assay type: protein assay
Procedure, shortened: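 Single-concentration screen at 10 µM: rat cortical synaptosomes (0.2 mg protein/mL) with 10 pM 125I-apamin, 1 h at 0 °C, Tris-HCl pH 7.5 buffer with 5.4 mM KCl and 0.1% BSA. Percent of specific radioligand binding displaced is reported; nonspecific binding defined with 0.1 µM apamin; filtration and scintillation counting; n = 3.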

[2] = target: Small conductance calcium-activated potassium channel (Rattus norvegicus, UniProt P70604+P70606+P70605); assay: Displacement of [125I]apamin from Wistar rat cortical apamin-sensitive site; assay type: protein assay
Rattus norvegicus [3] = species: Rattus norvegicus; assay: Blockade of apamin-sensitive AHP in Wistar rat dopaminergic neurons by electrophysiology assay; assay type: functional, organism-based; conditions: Neuron
Procedure, shortened: (§1)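 Intracellular bridge-balance recording of the apamin-sensitive AHP in dopaminergic neurons; drugs dissolved in water. IC50 obtained by fitting E = Emax/[1 + (IC50/x)h]; percent AHP block reported at 100 µM; means ± SEM, n = 3.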

Rattus norvegicus [4] = species: Rattus norvegicus; assay: Blockade of apamin-sensitive AHP in Wistar rat dopaminergic neurons by electrophysiology assay at 100 uM; assay type: functional, organism-based; conditions: neuron; procedure, shortened: as §1

SMILES | Activity [1] | other results
COc1cc2c(cc1OC)C(Cc1ccc3ccccc3c1)N(C)CC2 (stereo unspecified) | 6% | 
COc1ccc(CC2c3c(cc(OC)c(OC)c3OC)CC[N+]2(C)C)cc1OC.[I-] (stereo unspecified) | 72% | Ki [2]: 0.73 µM; IC50 (Rattus norvegicus [3]): 9 µM
COc1cc2c(c(OC)c1)C(Cc1ccc(OC)c(OC)c1)[N+](C)(C)CC2 (stereo unspecified) | 20% | 
COc1cc2c(cc1OC)C(CC(C)C)N(C)CC2 (stereo unspecified) | 0% | 
COc1ccc(CC2c3c(ccc(OC)c3OC)CCN2C)cc1OC (stereo unspecified) | 3% | 
COc1cc2c(c(OC)c1)C(Cc1ccc3ccccc3c1)N(C)CC2 (stereo unspecified) | 0% | 
COc1ccc(CCC2c3cc(OC)c(OC)cc3CC[N+]2(C)C)cc1OC.[I-] (stereo unspecified) | 32% | Ki [2]: 5.4 µM
COc1ccc2c(c1OC)C(=O)O[C@@H]2[C@H]1c2c(cc3c(c2OC)OCO3)CC[N+]1(C)C.[I-] |  | Ki [2]: 3.6 µM
COc1cc2c(c(OC)c1)C(Cc1ccc3ccccc3c1)[N+](C)(C)CC2 (stereo unspecified) | 2% | 
COc1cc2c(c(OC)c1OC)C(Cc1ccc3ccccc3c1)[N+](C)(C)CC2.[I-] (stereo unspecified) | 53% | Ki [2]: 2.2 µM
COc1cc2c(cc1OC)C(CC(C)C)[N+](C)(C)CC2 (stereo unspecified) | 0% | 
CCCC1c2cc(OC)c(OC)cc2CCN1C (stereo unspecified) | 0% | 
CCCC1c2cc(OC)c(OC)cc2CC[N+]1(C)C (stereo unspecified) | 6% | 
COc1cc2c(cc1OC)C(Cc1ccc3ccccc3c1)[N+](C)(C)CC2.[I-] (stereo unspecified) | 70% | Ki [2]: 0.91 µM
COc1ccc(CCC2c3cc(OC)c(OC)cc3CCN2C)cc1OC (stereo unspecified) | 11% | 
COc1ccc(C[C@H]2c3cc(OC)c(OC)cc3CC[N+]2(C)C)cc1OC.[I-] [LAUDANOSINE METHIODIDE] |  | Ki [2]: 1.3 µM; IC50 (Rattus norvegicus [3]): 15 µM

Now from value to compound, other results behind:

Activity [1] | SMILES | other results
0% | CN1CCc2ccccc2C1Cc1ccc2ccccc2c1 (stereo unspecified) | 
27% | COc1ccc(CC2c3c(cc(OC)c(OC)c3OC)CCN2C)cc1OC (stereo unspecified) | Inhibition (Rattus norvegicus [4]): 51.9%
0% | COc1cc2c(c(OC)c1OC)C(Cc1ccc3ccccc3c1)N(C)CC2 (stereo unspecified) | 
0% | COc1cc2c(c(OC)c1)C(Cc1ccc(OC)c(OC)c1)N(C)CC2 (stereo unspecified) | 
24% | COc1ccc(CC2c3c(ccc(OC)c3OC)CC[N+]2(C)C)cc1OC (stereo unspecified) | 
0% | COc1ccc2c(c1OC)C(Cc1ccc3ccccc3c1)N(C)CC2 (stereo unspecified) | 
18% | COc1ccc2c(c1OC)C(Cc1ccc3ccccc3c1)[N+](C)(C)CC2 (stereo unspecified) | 
1% | C[N+]1(C)CCc2ccccc2C1Cc1ccc2ccccc2c1 (stereo unspecified) | 
